RORa activator = activators of human nuclear receptor RORA; P35398; CHO-K1 Gal4-RORA LBD luciferase reporter, luminescence; percent increase over mock-subtracted basal signal; activation, % at 10 µM; 1.5% of 65,000 active; AID 560;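 active means activation above the mean of all tested compounds plus 3 SD, cut at about 49% in these data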;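 further: 0% = DMSO-treated RORA cells and 100% = added signal equal to DMSO minus mock-transfected cells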
M1 antagonist = antagonists of rat M1 muscarinic receptor; 3.4% of 64,000 active; P08482; B-score at 10 µM; CHO-M1 cells, Fluo-4 calcium, ACh EC80 antagonist mode; stronger effect = lower value;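 active means calcium fluorescence response, raw or row-and-column corrected B-score, differing from the plate sample mean either way at a set confidence level, mostly lower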
D1 mod = allosteric modulators of human D1 dopamine receptor; HEK293 D1, CRE-luciferase, dopamine EC30 potentiation; actives deviate in either direction; 5.9% of 58,000 active; B-score at 10 µM; P21728;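 active means luminescence count or its row- and column-corrected plate score outside the 99.7% band of the plate's sample wells, on either side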
Target sequence (P21728 whole entry, looked up): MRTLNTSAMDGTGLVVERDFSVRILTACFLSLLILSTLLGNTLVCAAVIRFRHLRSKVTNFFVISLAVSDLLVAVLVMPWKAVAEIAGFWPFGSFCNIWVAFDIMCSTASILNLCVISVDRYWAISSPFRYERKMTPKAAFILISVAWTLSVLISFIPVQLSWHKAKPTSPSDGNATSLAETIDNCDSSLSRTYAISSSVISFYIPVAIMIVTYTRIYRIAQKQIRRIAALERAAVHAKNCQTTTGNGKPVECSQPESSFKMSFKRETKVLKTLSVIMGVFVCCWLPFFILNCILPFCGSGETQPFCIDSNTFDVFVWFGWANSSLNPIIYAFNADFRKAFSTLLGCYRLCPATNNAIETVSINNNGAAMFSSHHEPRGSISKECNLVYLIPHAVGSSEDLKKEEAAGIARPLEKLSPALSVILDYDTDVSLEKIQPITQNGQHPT
SF1 activator = SF-1 (human) activation | Q13285 | CHO-K1 Gal4-SF-1 LBD luciferase reporter; % increase over DMSO SF-1-specific signal | activation, % at 10 µM | 1.9% of 65,000 active;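 active means activation above the mean activation of all tested compounds plus 3 SD, cut at about 50% in these data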
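System: CHO-K1 cells with Gal4–hSF-1 LBD chimera plus Gal4-driven luciferase; quantity: 4,000 CHO-K1 cells per well; compound: one dose, 10 µM compound, 1% DMSO; times: 20 h compound treatment, 37 °C; measured by: SteadyLite luciferase luminescence; read-out: percent activation versus DMSO; benchmarks: DMSO and mock-transfected background; replicates: one test per compound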
M1 agonist = activates the M1 muscarinic receptor | CHO-M1 cells, Fluo-4 calcium fluorescence, agonist mode; stronger effect = higher value | B-score at 10 µM | 3% of 64,000 active | AID 626;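 active means fluorescence rise, raw or as B-score row- and column-corrected plate score, outside the 99.7% band of its plate's samples, either direction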
Htt clearance = compounds clearing mutant huntingtin protein | inhibition, % at 1.5 µM | AID 853 | 0.42% of 47,000 active | HeLa Exon1htt(103Q)mCFP, aggregate imaging; zero = plate's median compound well;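 active means inhibition of aggregate fluorescence above about 70%, also judged a hit by eye on the cell image, limit read from the data, passing the limit was not always enough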;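 further: cells exposed to compound for three days before fixation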
Active calls of the source: *; nt = not tested or not shown. This is a sample that favours compounds with a hit; in the whole collection about 11% have one here.

SMILES | RORa activator | M1 antagonist | D1 mod | SF1 activator | M1 agonist | Htt clearance
O=C(C1CCCN(S(=O)(=O)Cc2ccccc2)C1)N1CCc2ccccc21 (configuration not stated) | -20.0 | 0.535 | -0.0605 | 9.7 | 0.338 | nt
CS(=O)(=O)N1CCN(Cc2ccccc2C(F)(F)F)CC1 | -11.8 | 1.53 | -0.0266 | 2.9 | 0.0656 | -25.2
CCn1cc(C(=O)Nc2cccc(C(=O)OC)c2)c(=O)c2ccc(C)nc21 | -10.8 | -0.382 | 0.175 | 11.5 | -0.188 | nt
CCOc1ccc(Br)cc1C1NC(=O)c2c(sc3c2CCN(C)C3)N1 (configuration not stated) | 0.1 | 1.8 | -4.6* | -7.0 | -0.413 | nt
COc1cc(SC)ccc1C(=O)Nc1ccon1 | 27.2 | 0.928* | 0.247 | 28.0 | 0.312 | 73.3*
O=C1NC2NC(=O)N(C(Cc3ccccc3)C(=O)O)C2N1 (configuration not stated) | -4.7 | 0.404 | 1.5 | 1.2 | -0.609 | 52.7
O=C1c2ccccc2-c2ncnc3cccc1c23 | 21.6 | -0.187 | 12.7* | -2.9 | 0.318 | -54.2
COc1ccc(-c2nnc(SCc3nnc(-c4ccccc4)o3)n2C)cc1OC | 53.2* | 0.34 | 2.88 | 11.9 | 0.555 | 56.0
CC(C)n1c(-c2ccc(N(C)C)cc2)nc2ccccc21 | 32.9 | -1.1 | -4.62* | 16.8 | -0.946 | 24.5
O=C(CSC1=NCCS1)N1CCOCC1 | -19.6 | 2.1* | nt | -6.4 | -1.48 | nt
CC(C)c1c(O)nc(SCC(=O)Nc2ccc3c(c2)CCC3)[nH]c1=O | 6.7 | -0.0129 | -0.646 | 13.8 | 0.16 | nt
Cc1onc(-c2ccccc2)c1C(=O)Nc1cccc(C#N)c1 | 3.9 | 0.495 | 1.42 | 2.0 | -0.0177 | nt
CCCCCn1c(Sc2ccccc2)nc2c1c(=O)[nH]c(=O)n2C | nt | nt | nt | nt | nt | -7.1
CCn1c(SCc2nnc(-c3ccccc3)o2)nnc1-c1ccc(S(=O)(=O)N2CCCC2)cc1 | -0.8 | -0.392 | -1.47 | -4.6 | 0.0111 | -82.1
Cc1cc(C)n(-c2nc3c(c(=O)[nH]c(=O)n3C)n2CCc2ccccc2)n1 | -9.7 | 0.217 | 3.83 | 11.3 | 0.636 | -1.5
O=C(CSc1nnnn1-c1ccc2c(c1)OCCO2)Nc1nc2c(s1)CCCC2 | -14.3 | -0.33 | 0.288 | -5.8 | -0.857 | 76.9*
O=C1C(=O)N(CCCn2ccnc2)C(c2cccnc2)/C1=C(/O)c1ccc(Br)cc1 (configuration not stated) | -27.1 | 0.0719 | -0.638 | 1.1 | -0.102 | nt
Cc1ccc(NC(=O)COc2ccc(/C(N)=N/O)cc2)cc1C | 6.6 | 0.513 | -0.449 | -7.5 | -1.56 | nt
Cc1ccc2nc(C(F)OC(F)(F)F)[nH]c2c1 (configuration not stated) | -7.1 | 1.79 | -1.02 | -10.5 | 0.151 | 72.6*
CCOC(=O)c1nnn(-c2nc(N3CCCC3)nc(N3CCCC3)n2)c1-c1ccccc1 | 7.9 | -0.0273 | 2.27 | 23.7 | -0.209 | 31.6
NC(=O)c1cc(S(=O)(=O)NC2CCCCC2)co1 | 1.0 | -0.0731 | nt | 5.8 | -0.418 | 18.3
O=C(CN1C(=O)CCC1=O)Nc1nc(-c2nc3ccccc3s2)cs1 | 86.8* | 0.965 | -1.16 | 105.7* | 1.12 | nt
Cc1cc(/C=c2/sc3nc4ccccc4n3c2=O)c(C)n1-c1ccccn1 | -86.7 | -0.309 | -6.81* | -85.1 | -0.0875 | nt
Nc1ncnc2c1ncn2C1CCC(CO)C(O)C1 (configuration not stated) | 4.4 | -0.277 | -0.498 | 0.8 | -0.614 | 24.8
CC(C)(C)CC(=O)Nc1nnc(C(F)(F)F)s1 | nt | nt | nt | nt | nt | -74.2
SMILES | RORa activator | M1 antagonist | D1 mod | SF1 activator | M1 agonist | Htt clearance
O=C(CSc1nc2ccccc2o1)Nc1nc2ccccc2s1 | 2.9 | -0.378 | 0.405 | 50.2* | -1.67 | -44.4
O=C(CSc1nnc(COc2cccc3cccnc23)o1)N1CCc2ccccc21 | -58.9 | 1.11 | 0.269 | -53.4 | 1.13 | 24.9
CC1(C)CNC(=O)c2sc(N3CCCCC3)nc2C1 | 51.0* | -0.266 | 0.637 | 30.5 | 4.58 | -29.7
CCOC(=O)c1cc2c(=O)n3ccccc3nc2n(Cc2ccccc2)c1=N | -19.8 | -1.03 | -0.677 | -3.5 | -1.28 | -21.8
Cc1ccc(C2C=C(c3ccc4c(c3)OCO4)Nc3ncnn32)cc1 (configuration not stated) | 4.3 | -1.22 | 0.64 | 2.2 | -1.38 | nt
CCCS(=O)(=O)N1CCc2cc(OC)c(OC)cc2C1 | 8.7 | 0.207 | 0.145 | 4.8 | -0.657 | -16.2
CN(C)/C=N/c1nc2ccc3c(c2s1)CCCC3 | 65.7* | -0.335 | 0.915 | 59.3* | 0.236 | nt
